Assay results taken from ChEMBL document CHEMBL1773035, “SHAFTS: a hybrid approach for 3D molecular similarity calculation. 2. Prospective case study in the discovery of diverse p90 ribosomal S6 protein kinase 2 inhibitors to suppress cell migration” (J Med Chem, 2011).

How the values were obtained:
[1] = target: Ribosomal protein S6 kinase alpha-3 (Homo sapiens, UniProt P51812); test: Inhibition of RSK2 after 60 mins
Procedure, shortened: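 Recombinant RSK2 (20 ng) preincubated 20 min at room temperature with compound in HEPES pH 7.4 buffer (MgCl2, EGTA, Tween 20, BGG) with 25 μM S6 peptide; started with ATP (10 μM final), 60 min at room temperature. ADP Quest fluorescence read at ex 530/em 590 nm. IC50 from curves of ≥3 independent tests, measured when inhibition at 10 μM exceeded 30%.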

[2] = tested on: HCT-116; test: Antiproliferative activity against human HCT116 cells over expressing RSK2 at 100 uM after 48 hrs by MTT assay; assay type: functional; conditions: HCT-116, 48 h
Procedure, shortened: (§1)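 Formazan dissolved in DMSO, absorbance read at 570 nm. Inhibition = (1 − A570 compound/A570 control)×100. Screening concentration 100 μM (control 10 μM). IC50 from curves, ≥3 independent tests, attempted when inhibition at 100 μM exceeded 40%.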

[3] = tested on: MDA-MB-231; test: Antiproliferative activity against human MDA-MB-231 cells over expressing RSK2 at 100 uM after 48 hrs by MTT assay; assay type: functional; conditions: MDA-MB-231, 48 h; procedure, shortened: as §1
[4] = tested on: MCF7; test: Antiproliferative activity against human MCF7 cells over expressing RSK2 at 100 uM after 48 hrs by MTT assay; assay type: functional; conditions: MCF7, 48 h; procedure, shortened: as §1
[5] = tested on: HCT-116; test: Antiproliferative activity against human HCT116 cells over expressing RSK2 after 48 hrs by MTT assay; assay type: functional, cell-based; conditions: HCT-116, 48 h; procedure, shortened: as §1
[6] = tested on: MDA-MB-231; test: Antiproliferative activity against human MDA-MB-231 cells over expressing RSK2 after 48 hrs by MTT assay; assay type: functional, cell-based; conditions: MDA-MB-231, 48 h; procedure, shortened: as §1
[7] = tested on: MCF7; test: Antiproliferative activity against human MCF7 cells over expressing RSK2 after 48 hrs by MTT assay; assay type: functional, cell-based; conditions: MCF7, 48 h; procedure, shortened: as §1

Chain of Ribosomal protein S6 kinase alpha-3 (P51812 whole entry): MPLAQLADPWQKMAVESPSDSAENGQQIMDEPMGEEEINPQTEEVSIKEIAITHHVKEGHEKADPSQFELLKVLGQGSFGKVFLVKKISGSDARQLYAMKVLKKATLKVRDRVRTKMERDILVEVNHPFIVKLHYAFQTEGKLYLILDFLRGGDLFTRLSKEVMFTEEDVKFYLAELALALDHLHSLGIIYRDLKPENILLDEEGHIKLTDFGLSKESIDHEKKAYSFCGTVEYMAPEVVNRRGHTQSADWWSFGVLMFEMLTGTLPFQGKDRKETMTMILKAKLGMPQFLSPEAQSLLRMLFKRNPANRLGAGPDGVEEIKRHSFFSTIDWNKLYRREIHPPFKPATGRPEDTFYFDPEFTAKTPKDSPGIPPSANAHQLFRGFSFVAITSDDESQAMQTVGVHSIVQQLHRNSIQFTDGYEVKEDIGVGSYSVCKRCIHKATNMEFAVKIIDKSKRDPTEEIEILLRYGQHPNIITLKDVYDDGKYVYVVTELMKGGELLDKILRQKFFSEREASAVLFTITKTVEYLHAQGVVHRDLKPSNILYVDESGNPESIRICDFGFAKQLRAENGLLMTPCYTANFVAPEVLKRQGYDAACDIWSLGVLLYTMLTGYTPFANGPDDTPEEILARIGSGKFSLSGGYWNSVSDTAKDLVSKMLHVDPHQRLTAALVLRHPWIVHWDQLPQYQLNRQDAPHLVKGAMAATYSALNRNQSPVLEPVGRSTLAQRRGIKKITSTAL

| SMILES | IC50 [1] | inhibition at 100 µM [2] | inhibition at 100 µM [3] | inhibition at 100 µM [4] | IC50 [5] | IC50 [6] | IC50 [7] |
| --- | --- | --- | --- | --- | --- | --- | --- |
| O=C(NNc1ccc(C(F)(F)F)cn1)c1ccccc1Cl | 13.2 µM | – | – | – | – | – | – |
| O=C1c2ccccc2C(=O)N1CNc1ccc(N2CCOCC2)cc1 | 0.95 µM | 13.2% | 6.89% | 31.2% | – | – | – |
| O=C1NC(=O)C(=NNc2ccc(O)cc2)C(=O)N1 | 1.58 µM | 49.1% | 97.9% | 85.8% | > 100 µM | 9.69 µM | 15.6 µM |
| O=C(Nc1ccccc1O)c1cnns1 | 3.03 µM | 43.2% | 46.5% | 32.7% | > 100 µM | > 100 µM | – |
| Cc1ccc2nc(-c3cc(N)cc(C)c3O)oc2c1 | 1.38 µM | 44.2% | 54.7% | 45.1% | > 100 µM | > 100 µM | > 100 µM |
| Nc1nc2nc(O)nc(O)c2s1 | 9.99 µM | – | – | – | – | – | – |
| Nc1n[nH]c(N)c1/N=N/c1ccc(S(N)(=O)=O)cc1 | 5.5 µM | 6.98% | 18.5% | 32.9% | – | – | – |
| COc1cc(/C=N/n2cnnc2)cc(I)c1O | 16.2 µM | – | – | – | – | – | – |
| N#Cc1nc(/N=N/c2ccccc2)[nH]c1O | 7.04 µM | 4.8% | 12.1% | 0% | – | – | – |
